# Experimental data from different studies.
# Lines come from different studies, so protocols differ.
# Read-out: microbial growth
SMILES,organism,test,system,setting,quantity,value
O=C1/C(=C/c2ccc3ccccc3c2O)NC(=S)N1c1ccccc1,Bacillus cereus,broth dilution,ATCC14579,,MIC,24 µg/mL
COc1ccc(C=NNC(=O)CSc2nc3c(C)cccc3c(=O)n2-c2ccccc2)cc1OS(C)(=O)=O,Bacillus cereus,well diffusion,,20 µg/mL,inhibition zone,2 mm
N#CC(C#N)=C1SC(C(=O)c2ccc(Nc3cnccn3)cc2)=NN1c1ccccc1,Salmonella enterica,broth dilution,ATCC13076 TYPHIMURIUM,,MIC,100 µg/mL
[H]/N=C(/N)N[C@H]1[C@H](O)[C@@H](O)[C@H](O[C@@H]2O[C@@H](C)[C@](O)(C=O)[C@H]2O[C@@H]2O[C@@H](CO)[C@H](O)[C@@H](O)[C@@H]2NC)[C@@H](N/C(N)=N\[H])[C@@H]1O,Bacillus cereus,broth dilution,ATCC14579,,MIC,15 µg/mL
CC1(C)S[C@@H]2[C@H](NC(=O)[C@H](N)c3ccccc3)C(=O)N2[C@H]1C(=O)O,Salmonella enterica,broth dilution,ATCC14028,12 h,MIC,0.25 µg/mL
Nc1ccc(S(=O)(=O)Nc2ncccn2)cc1,Salmonella enterica,broth dilution,TYPHIMURIUM,,MIC,94 µg/mL
COc1ccc(N2N=C(C(=O)c3ccc(Nc4cnccn4)cc3)SC2=C(C#N)C#N)cc1,Salmonella enterica,broth dilution,ATCC13076 TYPHIMURIUM,,MIC,6.25 µg/mL
O=c1oc2ccccc2c(Nc2ccccc2)c1I,Salmonella enterica,broth dilution,TYPHIMURIUM,,MIC90,10 µg/mL
CCCS(=O)(=O)Oc1ccc(C=NNC(=O)CSc2nc3c(C)cccc3c(=O)n2-c2ccccc2)cc1OC,Bacillus cereus,well diffusion,,20 µg/mL,inhibition zone,3 mm
CNC(C)C1CCC(N)C(OC2C(N)CC(N)C(OC3OCC(C)(O)C(NC)C3O)C2O)O1 (centres unmarked),Bacillus cereus,broth dilution,,,MIC,2 µg/mL
N#CC(C#N)=C1SC(C(=O)c2ccc(Nc3cnccn3)cc2)=NN1c1ccc([N+](=O)[O-])cc1,Salmonella enterica,broth dilution,ATCC13076 TYPHIMURIUM,,MIC,12.5 µg/mL
